Test [1] deals with Fusarium oxysporum f. sp. niveum. Briefly: Stimulation of cellulase activity in Fusarium oxysporum f. sp. niveum at 1600 mg/L measured 7 days post compound treatment by DNS method. It is filed as functional.
Test [2] shares this test system. Kind of test: Stimulation of proteinase activity in Fusarium oxysporum f. sp. niveum at 1600 mg/L measured 7 days post compound treatment. The test is classed as functional.
The test system of test [3] is Neurospora crassa. Briefly: Growth inhibition of Neurospora crassa assessed as inhibition of mycelial growth at 200 mg/L. The test is classed as functional. The conditions noted are these: read-out: GI.
The test system of test [4] is Fusarium oxysporum f. sp. niveum. Briefly: Growth inhibition of Fusarium oxysporum f. sp. niveum assessed as inhibition of mycelium dry weight at 1600 mg/L measured 7 days post compound treatment. It is filed as functional. As to conditions: 168 h. The method in brief:
(§1)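 Strain NJAUS-1 was grown in 30 mL potato dextrose broth (pH 4.5, HCl), inoculated with a 5 mm plug from a 7-day PDA culture. Flasks were shaken at 170 rpm, 28 °C, for 7 days. Mycelium was filtered and dried at 80 °C for 12 h to constant dry weight. Cinnamic acid was tested at 200–1600 mg L-1; controls received sterile water. Three replicates, mean ± SE.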

For test [5] the test system is unchanged. Briefly: Stimulation of amylase activity in Fusarium oxysporum f. sp. niveum at 1600 mg/L measured 7 days post compound treatment by DNS method (reference value: 3.7 +/- 0.5 umol/min/ml). It is filed as functional.
The test system is the same in test [6]. Briefly: Stimulation of amylase activity in Fusarium oxysporum f. sp. niveum at 400 mg/L measured 7 days post compound treatment by DNS method (reference value: 3.7 +/- 0.5 umol/min/ml). It is filed as functional.
The test system is the same in test [7]. Briefly: Stimulation of cellulase activity in Fusarium oxysporum f. sp. niveum at 1600 mg/L measured 7 days post compound treatment by DNS method (reference value: 0.03 +/- 0.1 umol/min/ml). The test is classed as functional.
For test [8] the test system is unchanged. Kind of test: Stimulation of proteinase activity in Fusarium oxysporum f. sp. niveum at 1600 mg/L measured 7 days post compound treatment (reference value: 0.42 +/- 0.2 U//min/ml). It is filed as functional.
For test [9] the test system is unchanged. Kind of test: Stimulation of pectinase activity in Fusarium oxysporum f. sp. niveum at 1600 mg/L measured 7 days post compound treatment by DNS method (reference value: 0.01 +/- 0.0 U//ml/min). The test is classed as functional.
Test [10] has the same test system. Briefly: Stimulation of mycotoxin production in Fusarium oxysporum f. sp. niveum at 1600 mg/L measured 7 days post compound treatment by spectrophotometry (reference value: 26.9 +/- 4.9 ug/mL). It is filed as functional.
Test [11] shares this test system. Kind of test: Growth inhibition of Fusarium oxysporum f. sp. niveum assessed as reduction in sporulation measured 7 days post compound treatment. It is filed as functional, organism-based. The method in brief: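 FON was grown 7 days in modified Bilay and Joffe's medium (4.0 g sodium carboxymethyl cellulose, pH 4) with cinnamic acid at 200–1600 mg L-1 or a water control. Broth was diluted 10-5–10-7, and 0.1 mL was spread on PDA and incubated in the dark at 28 °C for 4 days. Colonies were counted and converted to conidia per culture. Three replicates, mean ± SE.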

Test [12] has the same test system. Briefly: Growth inhibition of Fusarium oxysporum f. sp. niveum assessed as reduction in conidial germination measured […]. The test is classed as functional, organism-based. The method in brief: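 Conidia came from a 7-day liquid culture (28 °C), collected by filtration and diluted in sterile water. 0.1 mL was spread on 2% water agar plates containing cinnamic acid (200–1600 mg L-1; water control) and incubated at 28 °C for 3 days. Colonies were counted daily. Three replicate plates per treatment.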

Test [13] has the same test system. Kind of test: Growth inhibition of Fusarium oxysporum f. sp. niveum assessed as colony diameter at 1600 mg/L measured 7 days post compound treatment (reference value: 7.0 +/- 0.63 cm). The test is classed as functional.
Test [14] shares this test system. Briefly: Growth inhibition of Fusarium oxysporum f. sp. niveum assessed as reduction in hyphal growth measured 7 days post compound treatment. It is filed as functional, organism-based.
Test [15] shares this test system. Kind of test: Growth inhibition of Fusarium oxysporum f. sp. niveum assessed as mycelium dry weight at 1600 mg/L measured 7 days post compound treatment (reference value: 0.22 +/- 0.01 g). The test is classed as functional. The method in brief:
as §1

Test [16] shares this test system. Briefly: Stimulation of proteinase activity in Fusarium oxysporum f. sp. niveum at 1600 mg/L measured 7 days post compound treatment by Tseng and Mount method.

Consider `O=C(O)/C=C/c1ccccc1` [CINNAMIC ACID], for which the Activity was determined as 2006% in [1]; 760% in test [2]; 4.6 µmol/min/mL in [5]; 5.2 µmol/min/mL in test [6]; 0.33 µmol/min/mL in test [7]; 3.21 U/min/ml in [8]. In addition, the Activity is 0.052 U/ml/min in test [9]; 13.25 µg/mL in test [10]; 0 cm in test [13]; 0.08 g in test [15]; 760% in test [16]. Besides, in [3], the inhibition of growth at 200 µg/mL came to 94%. Moreover, in test [4], the inhibition – broadly, the drop in the measured response relative to a control, in per cent – at 1600 µg/mL is 63.3%. Moreover, the “growth inhibition (GI)” value in [11], in [12] and in test [14] was “Dose-dependent effect” each time.

Source of the values: ChEMBL document CHEMBL3044620, “Cinnamic acid inhibits growth but stimulates production of pathogenesis factors by in vitro cultures of Fusarium oxysporum f.sp. niveum” (2008).
